The test system of data set [1] is Human immunodeficiency virus. The data set can be described thus: Inhibition of recombinant HIV protease at 50 nM after 15 mins by fluorescence assay. In short, it runs like this: (§1)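 Recombinant HIV-1 protease was assayed in MES–NaOH pH 5.5 with DTT, EDTA and NaCl, with inhibitor at 50 nM final (500 nM DMSO stock). The substrate was H-Lys-Ala-Arg-Val-Tyr-Phe(p-NO2)-Glu-Ala-Nle-NH2, and the reaction ran 15 min at 37 °C. It was stopped with 1 N HCl. The N-terminal fragment was quantified by RP-HPLC with fluorescence at ex 275/em 305 nm.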

The test system of data set [2] is Human immunodeficiency virus 1. Description: Antiviral activity against HIV1 3B infected in human MT4 cells assessed as inhibition of virus-induced cytopathic effect after 5 days by MTT assay. In kind it is functional, organism-based. To be noted: Human immunodeficiency virus 1, 3B, MT4, 120 h. In short, it runs like this:
(§2)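 HIV-1 (IIIB or pNL4-3) inoculated into MT-4 cells. Cultures were treated with an equal volume of a 1% DMSO solution of compound at several concentrations plus 10% fetal bovine serum, then incubated 5 days at 37 °C in CO2, in triplicate. After MTT, optical density gave the percent cytopathic effect reduction. EC50 was fitted to a median-effect equation.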
(Damage to the host cells serves as the signal in cytopathic effect assays.)

Data set [3] addresses Protease (Human immunodeficiency virus 1) (UniProt Q9YQ12). The data set can be described thus: Inhibition of HIV1 recombinant protease at 50 nM after 15 mins by fluorescence assay. The method in brief:
as §1

Data set [4] shares this target. Description: Inhibition of HIV1 recombinant protease at 1 nM after 3 hrs by fluorescence assay.
A further data set has as its target Protease (Human immunodeficiency virus 1, UniProt Q9YQ12). Description: Inhibition of HIV1 recombinant protease after 15 mins by fluorescence assay.
Data set [5] relates to Human immunodeficiency virus 1. Description: Antiviral activity against indinavir-resistant HIV1 harboring L10R/M46I/L63P/V82T/I84V mutant protease infected in human MT4 cells assessed as inhibition of virus-induced cytopathic effect after 5 days by MTT assay. In kind it is functional, organism-based. To be noted: Human immunodeficiency virus 1, MT4, 120 h. In short, it runs like this: (§3)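 MT-4 cells inoculated with HIV-1 wild-type pNL4-3 or indinavir-resistant IND-R, then given an equal volume of compound in 1% DMSO at several concentrations with 10% fetal bovine serum. Incubated 5 days at 37 °C in CO2, in triplicate. MTT read-out by optical density gave percent cytopathic-effect reduction; EC50 was fitted to a median-effect equation.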

Data set [6] concerns Human immunodeficiency virus 1. The data set can be described thus: Antiviral activity against HIV1 pNL4-3 infected in human MT4 cells assessed as inhibition of virus-induced cytopathic effect after 5 days by MTT assay. Format: functional, organism-based. Conditions: Human immunodeficiency virus 1, pNL4-3, MT4, 120 h. In short, it runs like this:
as §2

Data set [7] deals with Human immunodeficiency virus 1. Description: Fold resistance, ratio of EC50 for indinavir-resistant HIV1 harboring L10R/M46I/L63P/V82T/I84V mutant protease infected in human MT4 cells to EC50 for HIV1 pNL4-3 infected in human MT4 cells. Format: functional. The method in brief: as §3
Data set [8] deals with Human immunodeficiency virus 1. Description: Antiviral activity against HIV1 pNL4-3 infected in human MT4 cells assessed as inhibition of virus-induced cytopathic effect after 5 days by MTT assay in presence of 50% human serum. In kind it is functional, organism-based. To be noted: Human immunodeficiency virus 1, pNL4-3, MT4, 120 h. The method in brief: (§4)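 MT-4 cells were infected with wild-type HIV-1 (IIIB or pNL4-3) in the presence of 50% human serum. Compound was added at several concentrations from a 1% DMSO solution, and cells were incubated 5 days at 37 °C in triplicate. Cytopathic effect reduction was read by MTT optical density, and EC50 was derived from a median-effect equation fit.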

The subject of data set [9] is Human immunodeficiency virus 1. Description: Ratio of EC50 for HIV1 pNL4-3 infected in human MT4 cells in presence of 50% human serum to EC50 for HIV1 pNL4-3 infected in human MT4 cells in absence of human serum. In kind it is functional. In short, it runs like this: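 HIV-1 pNL4-3 was inoculated into MT-4 cells, then test compound was added at several concentrations in 1% DMSO with 10% FBS. Cultures were incubated 5 days at 37 °C in CO2, in triplicate, and the cytopathic effect was read by MTT optical density. EC50 was fitted to a median-effect equation with and without 50% human serum. The serum binding effect is their ratio.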

For data set [10], the system named is Human immunodeficiency virus 1. The data set can be described thus: Antiviral activity against HIV1 pNL4-3 infected in human MT4 cells assessed as inhibition of virus-induced cytopathic effect after 5 days by MTT assay in absence of human serum. In kind it is functional, organism-based. Conditions: Human immunodeficiency virus 1, pNL4-3, MT4, 120 h. In short, it runs like this:
as §2

The nature of data set [11]: Aqueous solubility in 0.1% TFA after 30 mins by RP-HPLC analysis. In kind it is physicochemical. To be noted: 0.1% TFA in water.
Data set [12] relates to Human immunodeficiency virus 1. The data set can be described thus: Ratio of EC50 for HIV1 3B infected in human MT4 cells in presence of 50% human serum to EC50 for HIV1 3B infected in human MT4 cells in absence of human serum. In kind it is functional.
The test system of data set [13] is Human immunodeficiency virus 1. The data set can be described thus: Antiviral activity against HIV1 3B infected in human MT4 cells assessed as inhibition of virus-induced cytopathic effect after 5 days by MTT assay in presence of 50% human serum. In kind it is functional, organism-based. To be noted: Human immunodeficiency virus 1, 3B, MT4, 120 h. In short, it runs like this: as §4

Data set [14] relates to Human immunodeficiency virus 1. Description: Antiviral activity against HIV1 3B infected in human MT4 cells assessed as inhibition of virus-induced cytopathic effect after 5 days by MTT assay in absence of human serum. In kind it is functional, organism-based. To be noted: Human immunodeficiency virus 1, 3B, MT4, 120 h. The method in brief:
as §2

In brackets after ≈: the same amount, converted by molar mass.

Broadly, the inhibition is how much of the control response was suppressed. As usually defined, the EC50 is the concentration that produces a half-maximal response. The term Ki denotes a measure of affinity in units of concentration, obtained from inhibition or displacement. The solubility is how much of the substance goes into solution per volume. A high value points to a readily soluble substance.

Sequence of Protease (Human immunodeficiency virus 1) (Q9YQ12 as listed by the source): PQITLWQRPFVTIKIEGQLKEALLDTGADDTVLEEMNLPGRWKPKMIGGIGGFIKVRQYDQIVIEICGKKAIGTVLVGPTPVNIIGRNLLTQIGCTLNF
Sequence of Protease (Q9YQ12 whole entry): as the sequence (Q9YQ12 as listed by the source) above

Consider `Cc1c(O)cccc1C(=O)N[C@@H](Cc1ccccc1)[C@H](O)C(=O)N1CSC(C)(C)[C@H]1C(=O)NC(C)(C)c1ccccc1`, for which, in data set [1], the inhibition was 82%. For the same compound, the EC50 in [2] worked out at 123 nM.
With `Cc1c(O)cccc1C(=O)N[C@@H](Cc1ccccc1)[C@H](O)C(=O)N1CSC(C)(C)[C@H]1C(=O)NCc1c(Cl)cccc1Cl`, the inhibition worked out at 98% in [3] and 66% in [4]. Besides, the 50% effective concentration (EC50) in data set [2] was 39 nM.
Regarding `Cc1cccc(C)c1CNC(=O)[C@H]1N(C(=O)[C@@H](O)[C@H](Cc2ccccc2)NC(=O)c2cccc(O)c2C)CSC1(C)C`, the inhibition came out at 99% in data set [3] and 82% in data set [4]. For the same compound, the inhibitory constant (Ki) at Protease is 0.0024 nM.
On to `Cc1c(O)cccc1C(=O)N[C@@H](Cc1ccccc1)[C@H](O)C(=O)N1CSC(C)(C)[C@H]1C(=O)NCc1c(F)cccc1F`, for which the figures for the inhibition in [3] and in data set [4] were 91% and 24%, respectively. The EC50 in data set [2] came to 51 nM.
Consider `Cc1c(O)cccc1C(=O)N[C@@H](Cc1ccccc1)[C@H](O)C(=O)N1CSC(C)(C)[C@H]1C(=O)N[C@@H](C)c1ccccc1`, for which the inhibition was 95% in [3] and 31% in data set [4]. In addition, in [2], the EC50 turned out to be 79 nM.
As to `Cc1ccccc1CNC(=O)[C@H]1N(C(=O)[C@@H](O)[C@H](Cc2ccccc2)NC(=O)c2cccc(O)c2C)CSC1(C)C`, the inhibition in [3] was determined as 99%; in [4] it was 72%. Also, the half-maximal effective concentration (EC50) in [5] stood at 100 nM; in data set [6] it was 60 nM; in [2], 33 nM. For the same compound, the inhibition constant Ki at Protease was found to be 0.031 nM. The “Ratio EC50” value in data set [7] worked out at 1.7.
Regarding `C=C(C)CNC(=O)[C@H]1N(C(=O)[C@@H](O)[C@H](Cc2ccccc2)NC(=O)COc2c(C)cc(N)cc2C)CSC1(C)C`, the EC50 in [8] came to 82 nM; in data set [10], 10 nM. Also, the “Ratio EC50” value in data set [9] is listed as 8.2. The inhibition in data set [3] came out at 98%; in [4], 43%. This compound also showed a solubility at 0.5 h in data set [11] of 8480 µg/mL (≈ 14.9 mM).
Regarding `Cc1c(O)cccc1C(=O)N[C@@H](Cc1ccccc1)[C@H](O)C(=O)N1CSC(C)(C)[C@H]1C(=O)NCc1c(F)cccc1Cl`, the values for the inhibition in data set [3] and in data set [4] were 97% and 50%, respectively. In addition, the EC50 worked out at 157 nM in [5], 25 nM in data set [6] and 32 nM in [2]. In [7], the “Ratio EC50” value was 6.3.
Take `Cc1cccc(Cl)c1CNC(=O)[C@H]1N(C(=O)[C@@H](O)[C@H](Cc2ccccc2)NC(=O)c2cccc(O)c2C)CSC1(C)C`: the inhibition in [3] amounted to 99%; in data set [4] it was 77%. The EC50 in [2] was 32 nM.
In the case of `Cc1c(F)cccc1CNC(=O)[C@H]1N(C(=O)[C@@H](O)[C@H](Cc2ccccc2)NC(=O)c2cccc(O)c2C)CSC1(C)C`, the inhibition in [3] came to 97%; in [4] it was 53%. Moreover, in data set [2], the EC50 was 56 nM.
Consider `C=C(C)CNC(=O)[C@H]1N(C(=O)[C@@H](O)[C@H](Cc2ccccc2)NC(=O)c2cccc(O)c2C)CSC1(C)C`, for which, in [3], the inhibition was 98%. For the same compound, the EC50 in [6] was determined as 17 nM. For the same compound, the Ki at Protease amounted to 0.19 nM.
As for `Cc1ccccc1CNC(=O)[C@H]1N(C(=O)[C@@H](O)[C@H](Cc2ccccc2)NC(=O)COc2c(C)cc(N)cc2C)CSC1(C)C`, the “Ratio EC50” value in [12] is reported as 3; in [7], 5.5. Also, the inhibition in data set [3] amounted to 98%. The EC50 in data set [5] was 568 nM; in [13], 249 nM; in data set [14] it was 83 nM; in data set [6], 103 nM. The compound also gave a solubility at 0.5 h in [11] of 2640 µg/mL (≈ 4.27 mM).
For `Cc1c(O)cccc1CNC(=O)[C@H]1N(C(=O)[C@@H](O)[C@H](Cc2ccccc2)NC(=O)c2cccc(O)c2C)CSC1(C)C`, the inhibition in [3] was found to be 95%; in [4], 41%. Besides, the EC50 came out at 155 nM in [5], 162 nM in data set [6] and 120 nM in data set [2]. Also, the “Ratio EC50” value in data set [7] is listed as 1.
